Screens (PubChem)
The list is not random: actives were taken first. Their share in the collection is about 1.9%.
M4 PAM: human M4 muscarinic receptor positive allosteric modulators, primary screen, CHO-K1 cells, Fluo-8 calcium fluorescence. Muscarinic acetylcholine receptor M4 (Homo sapiens), P08173. CHO-K1 hM4/Gqi5, ACh EC20; 0% = ACh EC20, 100% = maximal ACh. activation, % at 3 µM. 360,000 tested, 0.4% active;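 active = activation above its plate's cutoff, the mean activation of sample wells plus 3 SD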
CHRM5 agonist: human M5 muscarinic receptor agonists, primary screen, CHO-K1 cells, Fluo-8 calcium fluorescence; CHO-K1 hM5 cells; 0% DMSO wells, 100% maximal acetylcholine response; activation, % at 3 µM; 360,000 tested, 0.19% active;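 active = activation above the run's mean over test compounds plus 3 SD, cut at about 23% in these data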;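 note: signal is peak over basal fluorescence ratio across the kinetic read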
Target sequence (P08912 whole entry, looked up): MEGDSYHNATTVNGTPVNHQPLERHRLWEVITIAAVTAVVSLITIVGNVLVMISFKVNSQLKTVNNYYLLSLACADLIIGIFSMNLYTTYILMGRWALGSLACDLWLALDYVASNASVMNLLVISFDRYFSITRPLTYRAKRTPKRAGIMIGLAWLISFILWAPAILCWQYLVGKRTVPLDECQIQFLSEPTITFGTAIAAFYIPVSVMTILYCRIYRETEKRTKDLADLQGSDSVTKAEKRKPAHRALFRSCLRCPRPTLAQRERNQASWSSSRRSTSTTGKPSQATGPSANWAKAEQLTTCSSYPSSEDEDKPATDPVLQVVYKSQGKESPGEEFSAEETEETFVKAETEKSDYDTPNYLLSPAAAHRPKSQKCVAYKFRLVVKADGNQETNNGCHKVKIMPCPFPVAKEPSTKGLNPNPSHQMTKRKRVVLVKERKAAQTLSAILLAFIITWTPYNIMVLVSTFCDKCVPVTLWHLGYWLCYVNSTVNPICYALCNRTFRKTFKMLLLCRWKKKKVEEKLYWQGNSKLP
M4 antag: human M4 muscarinic receptor antagonists, primary screen, CHO cells, Fluo-8 calcium fluorescence; 360,000 tested, 0.73% active; inhibition, % at 3 µM; AID 624125, 2012; Muscarinic acetylcholine receptor M4 (Homo sapiens), P08173; CHO-hM4 cells, ACh EC80;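 active = inhibition above its plate's cutoff, the mean inhibition of sample wells plus 3 SD, cut at about 27% in these data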;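 note: 0% = acetylcholine EC80 with DMSO and 100% = DMSO without agonist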
CHRM5 antagonist: human M5 muscarinic receptor antagonists, primary screen, CHO cells, Fluo-8 calcium fluorescence; Muscarinic acetylcholine receptor M5 (Homo sapiens), P08912; inhibition, % at 3 µM; AID 624040, 2012; 360,000 tested, 0.59% active; CHO-hM5 cells, ACh EC80;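 active = inhibition above a per-plate cutoff, the mean of that plate's test compounds plus 3 SD, cut at about 27% in these data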;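 note: 0% = acetylcholine EC80 with DMSO and 100% = DMSO without agonist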
M5 PAM: human M5 muscarinic receptor positive allosteric modulators, primary screen, CHO-K1 cells, Fluo-8 calcium fluorescence. Muscarinic acetylcholine receptor M5 (Homo sapiens), P08912. CHO-K1 hM5, ACh EC20 PAM; 0% = ACh EC20, 100% = ACh EC100. activation, % at 3 µM. 360,000 tested, 0.3% active;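 active = activation above the run cutoff, the mean activation of all test compounds plus 3 SD, cut at about 18% in these data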
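System: CHO-K1 hM5 cells. Reagent: acetylcholine, EC20 level. Compound dosing: single dose, 3 µM nominal final test concentration. Timing: Post-acetylcholine fluorescence recording 140 s. Detection: Fluo-8 calcium fluorescence. Read-out: % activation, ACh-normalized. Benchmarks: ACh EC20 and EC100 wells. Repeats: singlicate, one well per test compound.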
CHRM4 agonist: human M4 muscarinic receptor agonists, primary screen, CHO-K1 cells, Fluo-8 calcium fluorescence; Muscarinic acetylcholine receptor M4 (Homo sapiens), P08173; CHO-K1 hM4/Gqi5; vehicle 0%, full acetylcholine response 100%; activation, % at 3 µM; 360,000 tested, 0.14% active;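 active = activation above the run mean over all test wells plus 3 SD, cut at about 32% in these data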;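 note: peak over basal fluorescence ratio per well then scaled between controls; 0% = DMSO wells and 100% = acetylcholine at EC100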
Starred values were filed as active, the others as inactive.

SMILES | M4 PAM | CHRM5 agonist | M4 antag | CHRM5 antagonist | M5 PAM | CHRM4 agonist
OC(CCN1CCC2CCC(C2)C1)c1ccc(Br)cc1 (stereo not given) | -13 | -11 | 37* | 4 | -12 | -1
COc1cc(NC(=O)c2cc3ccccc3cc2O)c(OC)cc1Cl | -13 | 5 | 8 | 17 | -12 | 18
CCN(CC)CCC/C(=N\O)C(O)(c1ccccc1)c1ccccc1 | -25 | -10 | 79* | 45* | -14 | 0
COc1cc(C23CCCN(CCC(C(C)(C)C)C2)C32OCCO2)cc(OC)c1OC (stereo not given) | 3 | 1 | -7 | -3 | -2 | -2
Cc1ccc(O)c(C2=NNC(c3ccc(Cl)cc3)C2)c1 (stereo not given) | 1 | 14 | 2 | 51* | 21* | 8
O=c1[nH]cc(F)c(=O)n1C1OC(CO)C(O)C1O (stereo not given) | -1 | 3 | -2 | -7 | -2 | 2
CC(=O)Nc1ccc(C(=O)NC2CCSc3ccccc32)cc1 (stereo not given) | 2 | -5 | 1 | 0 | -5 | 2
CC(=O)c1c(C)nc2ccc([N+](=O)[O-])cc2c1-c1ccccc1 | 14* | -8 | -27 | -2 | 6 | 2
CN1CCN(C(=O)c2ccc(Cc3cn(C)c4ccccc34)nc2)CC1 | 6 | -1 | -25 | -10 | 0 | 2
CC1OC(CCc2cccc(Cl)c2)Cc2[nH]c(=S)[nH]c(=O)c21 (stereo not given) | 0 | 6 | 5 | 14 | -17 | 9
CCCNC(=O)C1(C)CCCN(C(=O)CN2C(=O)c3ccccc3C2=O)C1 (stereo not given) | -6 | 1 | 5 | 1 | -5 | 0
Cc1ccc(Cn2nnc(C(=O)Nc3cccc(C)c3C)c2N)cc1 | -20 | 38* | 21 | 14 | -4 | 53*
CCN(CC)S(=O)(=O)c1cccc(NC(=O)/C=C/c2cccc([N+](=O)[O-])c2)c1 | -18 | -1 | 17 | 33* | -19 | 19
CCn1c(SCC(=O)NC2CC2)nnc1C(C)Oc1ccccc1 (stereo not given) | 1 | -2 | 0 | 2 | 2 | 1
COC(=O)c1cc(NC(=O)/C=C/c2ccc3c(c2)OCO3)cc(C(=O)OC)c1 | 10 | -1 | 36* | 10 | 1 | 5
COc1ccc(CCN2C(=O)C(Oc3ccccc3C)C2c2ccc3c(c2)OCO3)cc1OC (stereo not given) | -6 | -1 | 29* | 11 | -16 | 5
COc1cc(Cc2nc3ccccc3n2C(C)c2nc3ccccc3[nH]2)cc(OC)c1 (stereo not given) | 0 | 0 | 5 | 13 | -10 | 8
COc1cc(NC(=O)COc2ccc(-n3ccnc3)cc2)cc(OC)c1 | -9 | 3 | 7 | 11 | -10 | 7
CCOC(=O)c1sc(NNC(=O)c2ccc(F)cc2)nc1C | 13 | 14 | -3 | 8 | 25* | 3
CCCCn1nnnc1C1(C)CCC(=O)N1CCc1ccccc1F (stereo not given) | 6 | 1 | -6 | 6 | -3 | 1
CCCCNC(=O)C(NC(=O)c1cnccn1)C(=O)c1ccccc1 (stereo not given) | 7 | 3 | -16 | -14 | 6 | 3
CN[C@@H](CO)C(=O)NC[C@H]1O[C@@H](n2cnc3c(N)ncnc32)[C@H](O)[C@@H]1O | 16 | 1 | -17 | -12 | 5 | 3
COCCNC(=O)c1cccc(OC2CCN(Cc3ccc(C(=O)OC)cc3)CC2)c1 | -15 | -24 | 60* | 25 | -30 | 0
Cc1cc([N+](=O)[O-])nn1CCC(=O)Nc1nccs1 | 19 | 5 | -8 | -34 | 18* | 3
O=C1N[C@@H](c2ccccc2)COC(=O)[C@H](Cc2ccc(F)cc2)C/C=C\C[C@H]1CC(=O)N(CCO)Cc1ccccc1 | 0 | 3 | 1 | -5 | 18* | 1
SMILES | M4 PAM | CHRM5 agonist | M4 antag | CHRM5 antagonist | M5 PAM | CHRM4 agonist
O=C(Nc1ccc2cccnc2c1)c1ccc(Br)cc1 | 15* | 1 | -18 | 9 | 1 | -2
COc1cccc(C(C)(O)c2nc(-c3cccc(C(C)C)c3)cs2)c1 (stereo not given) | 3 | 0 | -10 | -3 | -3 | 0
CC1CCCC(NC(=O)COC(=O)c2ccc([N+](=O)[O-])o2)C1C (stereo not given) | -3 | -3 | 7 | 20 | -11 | 0
O=C(Nc1ccc(Br)c(C(F)(F)F)c1)c1ccc(C(F)(F)F)cc1 | -18 | -4 | 34* | 31* | -34 | 10
COc1ccc(-c2nn(-c3ccccc3)cc2C(=O)NC(=S)NNC(=O)c2ccncc2)cc1 | -12 | 13 | 8 | 9 | -9 | 33*
CC(=O)c1sc2nc(-c3ccccc3)cc(C)c2c1N | 42* | -3 | 13 | 4 | 1 | 21
COc1ccccc1OCC(=O)N/N=C(\C)c1ccc2ccccc2c1 | -3 | 0 | 3 | 5 | -1 | 3
O=C(CCCCCn1c(=O)[nH]c2ccsc2c1=O)N1CCCCC1 | 4 | -8 | 0 | 5 | -9 | 1
COc1ccc(OC)c(N(CCN2C(=O)c3ccccc3C2=O)C(=O)CCl)c1 | 3 | 0 | -8 | -1 | 1 | 3
CN1CCN(C(=O)/C(=C/c2ccccc2)c2ccccc2)CC1 | -33 | -12 | 53* | 28* | -18 | 1
CCN(CC)S(=O)(=O)c1ccc(S(=O)(=O)N2CCN(C(=O)c3ccco3)CC2)cc1 | 23 | 0 | 29* | 14 | 4 | 1
O=C(COc1ccccc1)Nc1cccc(-c2nn[nH]n2)c1 | 5 | -2 | -6 | -4 | 2 | 1
CC1CCCN(c2nc3ccsc3c(=O)s2)C1 (stereo not given) | -29 | -7 | 28* | 0 | -10 | -3
COc1ccc(NC(=O)CCNC(=O)C2CCN(S(=O)(=O)c3ccc(OC)cc3)CC2)cc1 | -6 | -3 | 4 | 13 | -4 | 0
CN1CCN(C(c2ccccc2)c2ccc(Cl)cc2)CC1 (stereo not given) | -17 | 0 | 24 | 21 | -19 | 5
COc1ccccc1NS(=O)(=O)c1cccc(NC(=O)Nc2ccccc2)c1 | -39 | 13 | 61* | 59* | -18 | 35*
Brc1ccccc1OCCCCn1cnc2ccccc21 | -14 | 6 | 9 | 29* | -23 | 14
Cc1ccc(C(C(=O)NCc2ccc(F)cc2)N(CCCO)C(=O)C2COc3ccccc3O2)o1 (stereo not given) | -15 | 7 | 41* | -5 | -10 | 9
OC(c1cccc(Cl)c1)c1ncc(-c2ccccc2Cl)[nH]1 (stereo not given) | -10 | -2 | 2 | 4 | -10 | 7
CCN(CC)CCNC(=O)c1ccc(NC(=O)c2cccc(S(=O)(=O)N(C)C3CCCCC3)c2)cc1 | -16 | -10 | 98* | 98* | -40 | 1
